According to ChEMBL document CHEMBL1155721, “Isolation of dolastatin 10 from the marine cyanobacterium Symploca species VP642 and total stereochemistry and biological evaluation of its analogue symplostatin 1” (J Nat Prod, 2001):
Active and inactive are the calls of the source. The rule behind the calls is not given here.

What was measured:
KB = test: Cytotoxicity against human KB cells; assay type: functional, cell-based
In short: (§1)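 In vitro cytotoxicity was read out by the sulforhodamine B (SRB) assay, and IC50 values were derived from it.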

LoVo = test: Cytotoxicity against human LoVo cells; assay type: functional, cell-based; in short: as §1
Mus musculus [1] = test: Toxicity in iv dosed mouse on 1 day; assay type: organism-based; details: in vivo, 24 h
In short: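 Mice received a single intravenous injection on day 1 at 1.0 or 1.4 mg/kg, and lethality was recorded.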

A10 [2] = test: Antitumor activity against rat A10 cells assessed as loss of cellular microtubule after 18 hrs by indirect immunofluorescence; assay type: functional, cell-based; details: A10, 18 h
In short: (§2)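 Rat A-10 cells were plated on glass coverslips and left to attach and grow for at least 24 h. Drug was then added for 18 h. Cells were fixed and cellular microtubules were visualised by indirect immunofluorescence.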

MC-38 = test: Antitumor activity against drug-insensitive mouse C38 cell implanted in mouse at 3 mg/kg, iv total dosing schedule on day 3; assay type: functional
In short: (§3)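 Mice bearing early-stage subcutaneously implanted solid tumours; treatment given intravenously. Activity expressed as T/C and as log kill, (T − C)/(3.32·Td). T and C are the median days for treated and control tumours to reach 750-1000 mg. Td is the tumour volume doubling time.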

A10 [3] = test: Antitumor activity against rat A10 cells assessed as total loss of cellular microtubule at 2.5 nM after 18 hrs by indirect immunofluorescence; assay type: functional, cell-based
[4] = Antitumor activity against drug-insensitive mouse 16/C cell implanted in mouse at 1.25 mg/kg, iv total dosing schedule on day 1 and day 4 to 6; assay type: functional; in short: as §3
Mus musculus [5] = test: Gastro intestinal toxicity in iv dosed mouse; assay type: organism-based; details: in vivo
Mus musculus [6] = test: Toxicity in iv dosed mouse assessed as local tissue damage; assay type: organism-based; details: in vivo
[7] = Antitumor activity against adriamycin-resistant early stage mouse M17/ADR cell implanted in mouse at 2.8 mg/kg, iv total dosing schedule on day 1 and day 4,7,8; assay type: functional; in short: as §3
Mus musculus [8] = test: Liver toxicity in iv dosed mouse; assay type: organism-based; details: in vivo
[9] = Antitumor activity against adriamycin-resistant early stage mouse M16/C/ADR cell implanted in mouse at 3.15 mg/kg, iv total dosing schedule on day 1 and day 3, 5 to 9; assay type: functional; in short: as §3
A10 [10] = test: Antitumor activity against rat A10 cells assessed as total loss of cellular microtubule at 0.75 nM after 18 hrs by indirect immunofluorescence; assay type: functional, cell-based; in short: as §2
A10 [11] = test: Antitumor activity against rat A10 cells assessed as total loss of cellular microtubule at 150 nM after 18 hrs by indirect immunofluorescence; assay type: functional, cell-based

`CC[C@H](C)[C@@H]([C@@H](CC(=O)N1CCC[C@H]1[C@H](OC)[C@@H](C)C(=O)N[C@@H](Cc1ccccc1)c1nccs1)OC)N(C)C(=O)[C@@H](NC(=O)[C@H]([C@@H](C)CC)N(C)C)C(C)C` [SYMPLOSTATIN 1] gave an IC50 (KB; Homo sapiens, KB) of 0.15 nM, an IC50 (LoVo; Homo sapiens, LoVo) of 0.34 nM and an LD20 (Mus musculus [1]) of 1 mg/kg. For the same compound, the LD60 (Mus musculus [1]) was 1.4 mg/kg, the EC50 (A10 [2]) was 0.6 nM and the T/C (MC-38) was 0%. For the same compound, the Activity (A10 [3]) was “Active”, the T/C [4] was 0% and the Activity (Mus musculus [5]) was “Toxic”. For the same compound, the Activity (Mus musculus [6]) was “Toxic”, the T/C [7] was 32% and the Activity (Mus musculus [8]) was “Toxic”. For the same compound, the T/C [9] was 36%.
For `CC[C@H](C)[C@@H]([C@@H](CC(=O)N1CCC[C@H]1[C@H](OC)[C@@H](C)C(=O)N[C@@H](Cc1ccccc1)c1nccs1)OC)N(C)C(=O)[C@@H](NC(=O)[C@H](C(C)C)N(C)C)C(C)C` (stereo in doubt; 1) [DOLASTATIN-10], the IC50 (KB; Homo sapiens, KB) was 0.052 nM, the IC50 (LoVo; Homo sapiens, LoVo) was 0.076 nM and the EC50 (A10 [2]) was 0.25 nM.
In the case of `CC[C@H](C)[C@@H]([C@@H](CC(=O)N1CCC[C@H]1[C@H](OC)[C@@H](C)C(=O)N[C@@H](Cc1ccccc1)c1nccs1)OC)N(C)C(=O)[C@@H](NC(=O)[C@H](C(C)C)N(C)C)C(C)C` (stereo in doubt; 1), the Activity (A10 [10]) is reported as “Active”.
With `CC[C@H](C)[C@@H]([C@@H](CC(=O)N1CCC[C@H]1[C@H](OC)[C@@H](C)C(=O)N[C@@H](Cc1ccccc1)c1nccs1)OC)N(C)C(=O)[C@@H](NC(=O)[C@H](C(C)C)N(C)C)C(C)C` (stereo in doubt) [DOLASTATIN-10] the IC50 (KB; kb) was 0.041 nM and the IC50 (LoVo; lovo) was 0.066 nM.
With `CC[C@]1(O)C[C@@H]2CN(CCc3c([nH]c4ccccc34)[C@@](C(=O)OC)(c3cc4c(cc3OC)N(C)[C@H]3[C@@](O)(C(=O)OC)[C@H](OC(C)=O)[C@]5(CC)C=CCN6CC[C@]43[C@@H]65)C2)C1` the Activity (A10 [11]) was “Active”.
